Results on 13 molecules are retold here after ChEMBL document CHEMBL3351523 (Bioorg Med Chem, 2014).

The structures appear in SMILES notation. pEC50: −log10 of the molar value.

Series [1] is described as follows: Cytotoxicity against mock-infected human MT4 cells after 96 hrs by MTT assay. In kind it is cell-based. The method, boiled down:
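Exponentially growing MT-4 cells were seeded at 1 × 10^5 cells/mL in RPMI-1640 with 10% FBS and held at 37 °C, 5% CO2 with serial compound dilutions. Viability was read by MTT after 96 h. CC50 from linear regression against untreated controls.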

The test system of series [2] is Human immunodeficiency virus 1. Briefly: Antiviral activity against HIV1 infected in human MT4 cells assessed as inhibition of virus-induced cytopathogenicity after 4 days by MTT assay. In kind it is functional, organism-based. To be noted: Human immunodeficiency virus 1, MT4, 96 h. The method, boiled down:
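MT-4 cells (1 × 10^4/well in RPMI) were infected acutely with HIV-1 IIIB, 100 CCID50 (m.o.i. 0.01), with serial dilutions from 100 µM, 1:5. After 4 days at 37 °C, protection from virus-induced cytopathogenicity was read by MTT. EC50 came from linear regression against untreated controls.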
A general note: Protection from cytopathic effect is a common read-out in antiviral testing.

Series [3] in a line: Cytotoxicity against mock-infected MDBK cells after 48 to 96 hrs by MTT assay. In kind it is cell-based, Bos taurus. To be noted: cattle. The method, boiled down: (§1)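 Mock-infected MDBK (6 × 10^5 cells/mL; MEM-E, 10% horse serum, 1 mM pyruvate) or BHK (1 × 10^6 cells/mL; MEM-E, 10% FBS) cells were incubated at 37 °C, 5% CO2 with serial dilutions from 100 µM, 1:5. Viability by MTT after 48–96 h. CC50 from linear regression against untreated controls.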
In general terms: Tetrazolium dyes change colour on reduction, which living cells bring about.

Series [4] has as its system Bovine viral diarrhea virus 1. Briefly: Antiviral activity against Bovine viral diarrhea virus infected in MDBK cells assessed as inhibition of virus-induced cytopathogenicity after 3 to 4 days by MTT assay. In kind it is functional, organism-based. To be noted: Bovine viral diarrhea virus isolates and strains.
Series [5] can be described thus: Cytotoxicity against mock-infected BHK21 cells after 48 to 96 hrs by MTT assay. In kind it is functional. The following applies: Mesocricetus auratus, BHK-21. In outline:
as §1

A further series concerns Yellow fever virus. Briefly: Antiviral activity against Yellow fever virus infected in BHK21 cells assessed as inhibition of virus-induced cytopathogenicity after 3 to 4 days by MTT assay. In kind it is functional, organism-based. To be noted: BHK-21.
Another series deals with Reovirus sp. Briefly: Antiviral activity against Reovirus type-1 infected in BHK21 cells assessed as inhibition of virus-induced cytopathogenicity after 3 to 4 days by MTT assay. In kind it is functional, organism-based. To be noted: BHK-21.
A short description of series [6]: Cytotoxicity against mock-infected african green monkey Vero 76 cells after 48 to 96 hrs by MTT assay. In kind it is cell-based. The following applies: chlorocebus sabaeus, mock-infected Vero 76 cells.
A further series relates to Coxsackievirus B5. Briefly: Antiviral activity against Coxsackievirus B5 infected in african green monkey Vero 76 cells assessed as reduction in plaque number after 3 days by plaque reduction assay. The following applies: Enterovirus B, 72 h. In kind it is functional, organism-based. Background: In a plaque reduction assay, fewer plaques than in the control indicate reduced infectivity or spread.

The next series deals with Poliovirus 1. Description: Antiviral activity against Poliovirus type 1 Sabin strain infected in african green monkey Vero 76 cells assessed as reduction in plaque number after 2 days by plaque reduction assay. In kind it is functional, organism-based. To be noted: Enterovirus C, 48 h.
Series [7] deals with Respiratory syncytial virus. Description: Antiviral activity against Respiratory syncytial virus infected in african green monkey Vero 76 cells assessed as reduction in plaque number after 5 days by plaque reduction assay. In kind it is functional, organism-based. The following applies: human respiratory syncytial virus, 120 h.
The test system of series [8] is Vesicular stomatitis virus. Briefly: Antiviral activity against Vesicular stomatitis virus infected in african green monkey Vero 76 cells assessed as reduction in plaque number after 2 days by plaque reduction assay. The following applies: 48 h. In kind it is functional, organism-based.
The test system of the next series is Vaccinia virus. Briefly: Antiviral activity against Vaccinia Virus infected in african green monkey Vero 76 cells assessed as reduction in plaque number after 3 days by plaque reduction assay. The following applies: Orthopoxvirus vaccinia, 72 h. In kind it is functional, organism-based.
For another series, the system named is Human alphaherpesvirus 1. Description: Antiviral activity against HSV1 infected in african green monkey Vero 76 cells assessed as reduction in plaque number after 3 days by plaque reduction assay. In kind it is functional, organism-based. To be noted: Human alphaherpesvirus 1, Vero, 72 h.

Usually CC50 stands for the concentration that lowers cell viability or growth by half. In general, pEC50 refers to the negative decadic logarithm of the EC50, by convention in mol/L. The molecule `CC(=O)Nc1ccc(Cc2nc3ccccc3[nH]2)cc1` showed a CC50 at 96 h in series [1] of over 100 µM. Also, the pEC50 (in [2]; in [4]; in the series with Yellow fever virus; in the series with Reovirus sp.; with Coxsackievirus B5; with Poliovirus 1) was under 4.00 throughout. Also, the pEC50 (in series [7]; in [8]; with Vaccinia virus; with Human alphaherpesvirus 1) was under 4.00 throughout. Further, the CC50 in series [3], in series [5] and in series [6] was over 100 µM in each case.
In [1], `FC(F)(F)c1ccc2c(c1)nc(Cc1ccc(Cl)c(Cl)c1)n2C[C@@H]1CCCN2CCCC[C@H]12` displayed a CC50 at 96 h of over 100 µM. Also, the pEC50 (in [2]; in series [4]; with Yellow fever virus; in the series with Reovirus sp.; in the series with Coxsackievirus B5; with Poliovirus 1) was under 4.00 each time. For the same molecule, the pEC50 (in series [7]; in [8]; with Vaccinia virus; in the series with Human alphaherpesvirus 1) was under 4.00 throughout. Further, the CC50 is 37 µM in series [3], over 100 µM in [5] and over 100 µM in series [6].
In the case of `COc1ccc(Cc2nc3cc(C(F)(F)F)ccc3n2C[C@@H]2CCCN3CCCC[C@H]23)cc1`, the CC50 at 96 h in [1] stood at 77 µM. Moreover, the pEC50 (in [2]; in [4]; in the series with Yellow fever virus; with Reovirus sp.; in the series with Coxsackievirus B5; in the series on Poliovirus 1) was under 4.00 throughout. Further, the pEC50 (in series [7]; in series [8]; in the series on Vaccinia virus; with Human alphaherpesvirus 1) was under 4.00 in each case. For the same molecule, the CC50 in series [3] was over 100 µM; in series [5], over 100 µM; in series [6], 89 µM.
As to `FC(F)(F)c1ccc2c(c1)nc(Cc1ccc(Cl)c(Cl)c1)n2C[C@H]1CCCN2CCCC[C@H]12`, in series [1], the CC50 at 96 h was found to be 4 µM. Besides, the pEC50 (in series [2]; in series [4]; in the series with Yellow fever virus; with Reovirus sp.; in the series with Coxsackievirus B5; in the series with Poliovirus 1) was under 4.00 each time. For the same molecule, the negative-log EC50 (pEC50) (in [7]; in series [8]; in the series on Vaccinia virus; with Human alphaherpesvirus 1) was under 4.00 in each case. In addition, the values for the CC50 in [3], in series [5] and in series [6] were over 100 µM, 34 µM and over 100 µM, respectively.
Molecule `COc1ccc(Cc2nc3cc(C(F)(F)F)ccc3n2C[C@H]2CCCN3CCCC[C@H]23)cc1` came in with a CC50 at 96 h in series [1] of at least 100 µM. Besides, the pEC50 (in series [2]; in series [4]; with Yellow fever virus; in the series with Reovirus sp.; in the series on Coxsackievirus B5; with Poliovirus 1) was under 4.00 each time. For the same molecule, the pEC50 (in [7]; in series [8]; in the series on Vaccinia virus; with Human alphaherpesvirus 1) was under 4.00 throughout. Further, the CC50 in series [3], in series [5] and in [6] was over 100 µM throughout.
In series [1], `CC(=O)Nc1ccc(Cc2nc3cc(C(F)(F)F)ccc3[nH]2)cc1` displayed a CC50 at 96 h of over 100 µM. Also, the pEC50 (in [2]; in series [4]; in the series on Yellow fever virus; in the series on Reovirus sp.; with Coxsackievirus B5; in the series on Poliovirus 1) was under 4.00 each time. For the same molecule, the pEC50 (in series [7]; in [8]; in the series with Vaccinia virus; with Human alphaherpesvirus 1) was under 4.00 each time. For the same molecule, the CC50 in series [3], in [5] and in [6] was over 100 µM each time.
In turn, `Clc1ccc(Cc2nc3cc(Cl)c(Cl)cc3[nH]2)cc1` registered a CC50 at 96 h in [1] of 37 µM. The pEC50 (in series [2]; in series [4]; in the series on Yellow fever virus; with Reovirus sp.; in the series with Coxsackievirus B5; in the series on Poliovirus 1) was under 4.00 throughout. Moreover, the pEC50 (in series [7]; in [8]; in the series with Vaccinia virus; with Human alphaherpesvirus 1) was under 4.00 throughout. The CC50 in series [3] is 9 µM; in series [5], over 100 µM; in series [6] it was 71 µM.
The molecule `Clc1ccc(Cc2nc3cc(Cl)c(Cl)cc3[nH]2)cc1Cl` yielded a CC50 at 96 h in series [1] of over 100 µM. In addition, the pEC50 (in series [2]; in [4]; with Yellow fever virus; with Reovirus sp.; in the series with Coxsackievirus B5; in the series on Poliovirus 1) was under 4.00 throughout. In addition, the pEC50 (in [7]; in series [8]; in the series on Vaccinia virus; with Human alphaherpesvirus 1) was under 4.00 each time. Moreover, the CC50 in series [3] is over 100 µM; in series [5], over 100 µM; in series [6] it was 70 µM.
`Clc1cc2nc(Cc3ccc(Br)cc3)[nH]c2cc1Cl` came in with a CC50 at 96 h in series [1] of 68 µM. For the same molecule, the pEC50 (in [2]; in [4]; in the series with Yellow fever virus; in the series with Reovirus sp.; in the series on Coxsackievirus B5; in the series with Poliovirus 1) was under 4.00 throughout. For the same molecule, the pEC50 (in series [7]; in series [8]; in the series on Vaccinia virus; with Human alphaherpesvirus 1) was under 4.00 each time. In addition, the CC50 was 10 µM in [3], 10 µM in series [5] and 73 µM in [6].
In series [1], `CC(=O)Nc1ccc(Cc2nc3cc(Cl)c(Cl)cc3[nH]2)cc1` gave a CC50 at 96 h of over 100 µM. The pEC50 (in series [2]; in series [4]; with Yellow fever virus; in the series on Reovirus sp.; in the series on Coxsackievirus B5; in the series with Poliovirus 1) was under 4.00 in each case. Besides, the pEC50 (in series [7]; in series [8]; in the series on Vaccinia virus; in the series on Human alphaherpesvirus 1) was under 4.00 each time. The CC50 in [3], in series [5] and in series [6] was over 100 µM each time.
Molecule `CC(CC(=O)O)n1c(Cc2ccc(Cl)cc2)nc2ccccc21` (configuration not stated) showed a CC50 at 96 h in series [1] of over 100 µM. For the same molecule, the pEC50 (in [2]; in series [4]; with Yellow fever virus; with Reovirus sp.; in the series with Coxsackievirus B5; in the series on Poliovirus 1) was under 4.00 each time. The pEC50 (in series [7]; in series [8]; in the series with Vaccinia virus; with Human alphaherpesvirus 1) was under 4.00 throughout. In addition, the CC50 in series [3], in series [5] and in series [6] was over 100 µM each time.
In series [1], `c1ccc2[nH]c(C[C@@H]3CCCN4CCCC[C@H]34)nc2c1` registered a CC50 at 96 h of 17 µM. Further, the pEC50 is under 4.00 in [2]; 4.47 in [4]; under 4.00 in the series on Yellow fever virus; under 4.00 with Reovirus sp.; under 4.00 with Coxsackievirus B5; under 4.00 in the series with Poliovirus 1. The pEC50 (in [7]; in [8]; in the series with Vaccinia virus; with Human alphaherpesvirus 1) was under 4.00 in each case. Besides, the CC50 in series [3] was over 100 µM; in series [5] it was 78 µM; in series [6], over 100 µM.
`Clc1ccc2[nH]c(C[C@@H]3CCCN4CCCC[C@H]34)nc2c1` yielded a CC50 at 96 h in [1] of 53 µM. Further, the pEC50 was under 4.00 in series [2]; 4.77 in [4]; under 4.00 in the series with Yellow fever virus; under 4.00 in the series on Reovirus sp.; under 4.00 with Coxsackievirus B5; under 4.00 in the series on Poliovirus 1. The negative logarithm of the EC50 (pEC50) (in series [7]; in series [8]; in the series on Vaccinia virus; in the series with Human alphaherpesvirus 1) was under 4.00 in each case. For the same molecule, the results for the CC50 in series [3], in series [5] and in [6] were 77 µM, 52 µM and over 100 µM, respectively.
